Lmaj promast = inhibitors of Leishmania major promastigote growth; AID 1063; 200,000 tested, 9% active; inhibition, % at 10 µM; Leishmania major promastigotes, resazurin fluorescence viability; in the data active = inhibition above about 50%;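 also: promastigotes grown with compound for 44 hours at 28 °C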
Redox H2O2 prof = compounds producing H2O2 with reducing agent – biochemical, NIH compound library profiling, artefact control for MLSCN library redox annotation, primary screen | DTT-dependent redox cycling H2O2, phenol red/HRP absorbance; 100% = 100 µM peroxide control, 0% = buffer | activation, % at 10 µM | 200,000 tested, 0.03% active;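 active = activation of at least 50% relative to the plate's high and low controls in the primary single-dose screen; inactive = activation below 50%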;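 also: compound incubated with DTT at 0.8 mM final as the reducing agent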
Lipid droplet = hepatic lipid droplet formation modulation; AML12 mouse hepatocytes, oleate lipid droplets, BODIPY imaging; inhibition, % at 6.5 µM; 240,000 tested, 0.4% active;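 active = lipid droplet intensity inhibited by at least 50%, with more than 500 cells counted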
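Assay system: AML12 hepatocytes (mouse) / Also added: 100 µM oleic acid challenge / Times: overnight treatment with compound plus oleate / Detection: high-content imaging of BODIPY-stained droplets and DAPI nuclei / Evaluation: % inhibition of lipid droplet signal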
T cruzi inh = blocks replication of Trypanosoma cruzi; T. cruzi beta-gal in NIH3T3, luminescence, 90 h; inhibition, % (test concentration not listed); 300,000 tested, 1.4% active;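 active = mean inhibition across valid replicates above about 55%, limit read from the data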;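 also: signal also drops with host cell toxicity which is not excluded here; 0% = plate median of DMSO wells and 100% = zero luminescence signal; higher percent means less beta-gal luminescence so fewer parasites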
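Read-out: Parasite load inhibition, % | Test system: Mouse NIH/3T3 fibroblasts infected with β-gal-expressing T. cruzi Tulahuen C4 | Amount: 5,000 cells/well | Medium: DMEM, 2% fetal bovine serum | Signal: GalScreen β-gal luminescence, detergent lysis, 60 min | Timing: 3 h attach, ≥90 h co-culture | Also added: Tulahuen C4 trypomastigotes, 5000/well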
MPTP inh = blocks calcium-induced mitochondrial swelling; isolated mouse mitochondria, Ca2+ swelling absorbance, 30 min; inhibition, % at 10 µM; 360,000 tested, 1.4% active;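 active = inhibition of 50% or more, scaled per plate between neutral and stimulator controls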;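 also: 0% = DMSO wells given calcium and 100% = 1 mM EGTA wells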
MPTP counter = membrane potential counter-screen of mitochondrial pore inhibitors | shares compounds with MPTP inh | isolated mitochondria, Rhodamine 123 fluorescence | inhibition, % at 10 µM | 5,000 tested, 78% active | AID 624504; in the data active = inhibition above about 22%;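 also: 0% = DMSO vehicle and 100% = positive control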
MPTP swell DR = MPTP inhibition, dose response swelling confirmation. shares compounds with MPTP inh. isolated mitochondria swelling, absorbance. IC50, µM. 780 tested, 58% active; in the data active = IC50 below about 20 µM
MPTP counter DR = active in counter-screen for permeability transition pore inhibitors; IC50, µM; shares compounds with MPTP inh; AID 651564; isolated mitochondria counterscreen, fluorescence read-out; 780 tested, 49% active; in the data active = IC50 below about 80 µM
An asterisk follows results filed as active; i = inactive; . = no result shown. Shown is part of a subset that was picked to be rich in hits.

SMILES | Lmaj promast | Redox H2O2 prof | Lipid droplet | T cruzi inh | MPTP inh | MPTP counter | others
CC(C)CCCCCCNC(=S)Nc1ccc(S(=O)(=O)N2CCOCC2)cc1 | 50 | 0 | -4 | 5 | 84* | 83*
COc1ccc(OC)c(C(=O)COC(=O)c2cc(C)oc2C)c1 | 16 | 2 | -11 | -24 | 60* | -8 | MPTP swell DR=10*;MPTP counter DR=>80
O=C(NCc1ccccn1)Nc1cc(Cl)cc(Cl)c1 | . | . | 4 | 3 | 83* | 100*
COc1ccc(/C=C2/C(=O)N(c3ccccc3)N=C2C)cc1Br | . | . | 6 | 6 | 2 | .
Cc1ccc(C)c(NC(=O)CN(C)C(=O)C2=NNC(=O)CC2)c1 | . | . | . | . | 1 | .
CCc1nnc(NC(=O)c2ccc(S(=O)(=O)N(C)Cc3ccccc3)cc2)o1 | . | . | -1 | -6 | -2 | .
CN1CCN(c2ccc(NC(=S)NC(=O)c3cccc4c(Cl)cccc34)cc2)CC1 | . | . | 13 | 17 | 91* | -8
FC(F)Oc1ccc(NC(=S)NC23CC4CC(CC(C4)C2)C3)cc1 | . | . | 9 | 14 | 54* | 95*
CCOc1ccc(NC(=O)CN(C)C(=O)c2ccccc2SCc2c(C)noc2C)cc1OCC | . | . | . | 6 | -1 | .
O=C(Cc1ccc(Cl)cc1)Nc1ccncc1 | -7 | 0 | -3 | 11 | 58* | 16 | MPTP swell DR=i;MPTP counter DR=41*
N=C1/C(=C/c2coc3ccccc3c2=O)C(=O)N=C2SC(c3ccco3)=NN12 | . | . | -12 | 11 | 64* | 71*
C[C@H](CO)N1C[C@H](C)[C@@H](CN(C)C(=O)C2CCCCC2)OCc2cn(nn2)CCCC1=O | . | . | . | . | 0 | .
Cc1ccc(-c2nnc(NCc3ccccc3)c3ccccc23)cc1 | 10 | 0 | 14 | 24 | 65* | 85*
COC(=O)Nc1ccc2c(c1)N(C(=O)CCN1CCOCC1)c1ccccc1S2 | 8 | 5 | -8 | 40 | 0 | .
O=C(NCc1ccccc1F)Nc1ccc([N+](=O)[O-])cc1 | 16 | 0 | 6 | -10 | 94* | 89*
Cc1cccc(OCC(=O)N(Cc2ccco2)C2CCS(=O)(=O)C2)c1C (stereo not drawn) | . | . | -9 | 2 | -1 | .
CC1=NN(c2ccccc2)C(=O)/C1=C/c1ccc(Cl)cc1 | . | . | 3 | 6 | 98* | 84*
CC(C)(C)c1ccc(C(=O)N2CCC(=O)N([C@H](COCc3ccccc3)Cc3ccccc3)CC2)cc1 | . | . | . | . | -3 | .
CC(=O)c1cccc(Nc2nc(-c3cccc([N+](=O)[O-])c3)cs2)c1 | 26 | -2 | -21 | 44 | 94* | 76*
O=S(=O)(c1cc(F)ccc1F)N1CCN(c2ncnc3ccccc23)CC1 | . | . | . | . | 95* | 92*
Cc1onc(-c2ccccc2)c1C(=O)N=C(N)c1ccc(C(F)(F)F)cc1 | . | . | -1 | 8 | 5 | .
N#Cc1cccc(NC(=O)Nc2cccs2)c1 | 5 | 2 | . | 3 | 86* | 106*
COCCNC(=O)C1CCCN(C(=O)c2ccc3ccccc3n2)CC1 (stereo not drawn) | . | . | . | . | 0 | .
Nc1ccccc1N=Cc1ccc(-c2cccc(Cl)c2)o1 | 46 | 0 | 7 | 43 | 67* | 66*
CCOC(=O)C1CCCN(C(=O)c2[nH]c3ccc(OC)cc3c2C)C1 (stereo not drawn) | . | . | . | -9 | 1 | .
SMILES | Lmaj promast | Redox H2O2 prof | Lipid droplet | T cruzi inh | MPTP inh | MPTP counter | others
CCOC(=O)C1(Cc2cccc(OC)c2)CCN(C/C=C/c2ccc(OC)cc2)CC1 | 37 | 9 | -68 | 24 | 80* | 79*
CS(=O)(=O)N(Cc1ccc(Cl)cc1)c1ccc(C(=O)NCc2ccccn2)cc1 | . | . | -25 | 2 | 1 | .
O=C(Cc1ccc([N+](=O)[O-])cc1)Nc1ccc(Cl)cc1 | 4 | 1 | 20 | 24 | 68* | 76*
O=C(Cc1nnc(NC(=O)Nc2ccccc2)s1)Nc1ccccc1 | . | . | -7 | 4 | 4 | .
COC(=O)c1ccc(NC(=S)NC2CCc3ccccc32)cc1 (stereo not drawn) | 13 | -1 | 1 | 0 | 80* | 81*
CC(C)C(=O)NC(c1ccc([N+](=O)[O-])cc1)c1c(O)ccc2ccccc12 (stereo not drawn) | 97* | 1 | . | 7 | 87* | 77*
CC(C)COC(=O)NCCOC(=O)Nc1cccc(Cl)c1 | -3 | 3 | -31 | -9 | 102* | 100*
CCOC(=O)c1c(NC(=O)C2CCCCC2)sc2c1CCN(CC)C2 | . | . | -1 | 21 | 58* | -9 | MPTP swell DR=15*;MPTP counter DR=>80
Cc1ccc2cc(/C=N/NC(=O)c3ccccc3O)c(Cl)nc2c1 | -11 | 0 | -14 | -2 | 61* | 82*

Screening results from PubChem BioAssay.
